# Experimental data gathered from unrelated publications.
# Compare with care: the assays were run in different laboratories.
# ACHE: Acetylcholinesterase (ACHE, Homo sapiens, UniProt P22303)
# DPP4: Dipeptidyl peptidase 4 (DPP4, Homo sapiens, UniProt P27487)
# Sialidase-2: Sialidase-2 (Homo sapiens, UniProt Q9Y3R4)
# FABP4: Fatty acid-binding protein, adipocyte (FABP4, Homo sapiens, UniProt P15090)
Compound,target,assay,test system,setting,IC50 [µM]
CC(C)(C)c1cccc(C=Nc2ccc(SCc3cc(=O)c(O)co3)cc2)c1,ACHE,"enzyme activity, inhibitor, Ellman",,,6.45
COc1c2c(cc3c1-c1c(cc4c(c1OC)OCO4)C[C@H](C)[C@H](C)C3)OCO2,DPP4,"enzyme activity, inhibitor, fluorescence",,,> 100
Cn1cc2cc(C(F)(F)c3nnc4ccc(-c5cnn(C6CC6)c5)nn34)c(F)cc2n1,"Proto-oncogene tyrosine-protein kinase Src (SRC, Homo sapiens, UniProt P12931)","enzyme activity, inhibitor, ADP detection",,,> 1
NC(=O)CC[C@H](NC(=O)[C@@H]1CCCN1C(=O)[C@H](CCC(N)=O)NC(=O)[C@@H]1CCCN1C(=O)[C@@H](N)Cc1ccc(O)cc1)C(=O)O,DPP4,"enzyme activity, inhibitor, absorbance",,pH 8,23.9
CC(C)CCC(=O)N[C@H]1[C@H]([C@H](O)[C@H](O)CO)OC(C(=O)O)=C[C@@H]1O,Sialidase-2,"enzyme activity, inhibitor",,,10
COc1ccccc1C=Nc1ccc(SCc2cc(=O)c(O)co2)cc1,ACHE,"enzyme activity, inhibitor, Ellman",,,6.23
C1CO1.C=O.CC(C)(C)CC(C)(C)c1ccc(O)cc1,"Mitogen-activated protein kinase 3 (MAPK3, Homo sapiens, UniProt P27361)","enzyme activity, inhibitor, ADP detection",,,91.9
COC(=O)[C@@H](NC(=O)COc1c(NC(C)=O)cc(-c2nc3ccccc3s2)cc1OC)C(C)C,ACHE,"enzyme activity, inhibitor, Ellman",,,> 264
O=C(O)C(F)(F)C(F)(F)C(F)(F)C(F)(F)C(F)(F)C(F)(F)C(F)(F)F,FABP4,"ligand displacement, fluorescence",,pH 7.5,4.67
Cc1cccc(C=Nc2ccc(SCc3cc(=O)c(O)co3)cc2)c1,ACHE,"enzyme activity, inhibitor, Ellman",,,5.66
O=C(O)C(F)(F)C(F)(F)C(F)(F)C(F)(F)C(F)(F)C(F)(F)C(F)(F)C(F)(F)C(F)(F)C(F)(F)F,FABP4,"ligand displacement, fluorescence",,pH 7.5,2.92
O=c1cc(-c2ccc(O)c(O)c2)oc2cc(O)cc(O)c12,DPP4,"enzyme activity, inhibitor, fluorescence",,,48
CC(=O)c1c(C)c2cnc(Nc3ccc(C4CCN(CCS(C)(=O)=O)CC4)cn3)nc2n(C2CCCC2)c1=O,"Cytochrome P450 2C9 (CYP2C9, Homo sapiens, UniProt P11712)","enzyme activity, inhibitor","human, liver microsomes",,> 10
CCCCCC(=O)N(C)[C@H]1[C@H]([C@H](O)[C@H](O)CO)OC(C(=O)O)=C[C@@H]1O,Sialidase-2,"enzyme activity, inhibitor",,,140
O=c1cc(CSc2ccc(N=Cc3ccccc3[N+](=O)[O-])cc2)occ1O,ACHE,"enzyme activity, inhibitor, Ellman",,,5.13
CC(C)(C)NC(=O)N[C@H]1[C@H]([C@H](O)[C@H](O)CO)OC(C(=O)O)=C[C@@H]1O,Sialidase-2,"enzyme activity, inhibitor",,,> 500
COc1cc(-c2nc3ccccc3s2)cc(NC(C)=O)c1OCC(=O)NCC(=O)O,ACHE,"enzyme activity, inhibitor, Ellman",,,> 298
O=C(O)C1=C[C@H](O)[C@@H](NCc2ccc(-c3ccccc3)cc2)[C@H]([C@H](O)[C@H](O)CO)O1,Sialidase-2,"enzyme activity, inhibitor",,,230
COc1ccc(CCCCC(=O)C(F)(F)C(F)(F)F)cc1,"Phospholipase A2 group V (PLA2G5, Homo sapiens, UniProt P39877)","enzyme activity, inhibitor",,,44.5
O=C(O)C(F)(F)C(F)(F)C(F)(F)C(F)(F)C(F)(F)C(F)(F)F,FABP4,"ligand displacement, fluorescence",,pH 7.5,11
CCc1ccc(C=Nc2ccc(SCc3cc(=O)c(O)co3)cc2)cc1,ACHE,"enzyme activity, inhibitor, Ellman",,,8.46
CCCCNC(=O)N[C@H]1[C@H]([C@H](O)[C@H](O)CO)OC(C(=O)O)=C[C@@H]1O,Sialidase-2,"enzyme activity, inhibitor",,,380
CCOC(=O)c1ccc(OC(=O)CCCCCN=C(N)N)cc1,"Tryptase beta-2 (TPSB2, Homo sapiens, UniProt P20231)","enzyme activity, inhibitor",,,0.00428
O=c1cc(CSc2ccc(N=Cc3ccccc3Br)cc2)occ1O,ACHE,"enzyme activity, inhibitor, Ellman",,,1.34
CCN[C@H]1[C@H]([C@H](O)[C@H](O)CO)OC(C(=O)O)=C[C@@H]1O,Sialidase-2,"enzyme activity, inhibitor",,,> 500
Cc1ccc(C=Nc2ccc(SCc3cc(=O)c(O)co3)cc2)cc1,ACHE,"enzyme activity, inhibitor, Ellman",,,6.53
CC(C)Cc1cn([C@H]2[C@H]([C@H](O)[C@H](O)CO)OC(C(=O)O)=C[C@@H]2O)nn1,Sialidase-2,"enzyme activity, inhibitor",,,1.4
CC(C)(C)c1ccc(C=Nc2ccc(SCc3cc(=O)c(O)co3)cc2)cc1,ACHE,"enzyme activity, inhibitor, Ellman",,,17.4
CC(C)(C)CC(=O)N[C@H]1[C@H]([C@H](O)[C@H](O)CO)OC(C(=O)O)=C[C@@H]1O,Sialidase-2,"enzyme activity, inhibitor",,,80
COC(=O)CNC(=O)COc1c(NC(C)=O)cc(-c2nc3ccccc3s2)cc1OC,ACHE,"enzyme activity, inhibitor, Ellman",,,> 289
